Measurements published in ChEMBL document CHEMBL4145462, “Nitrogen-containing ecdysteroid derivatives vs. multi-drug resistance in cancer: Preparation and antitumor activity of oximes, oxime ethers and a lactam” (Eur J Med Chem, 2018).
Blank lines part the entries; values can stand above or below the compound they belong to.

Columns and labels:
[1] = Synergistic cytotoxicity against mouse L5178 cells assessed as combination index at ED50 using 300:1 test compound to doxorubicin ratio after 48 hrs by MTT-based checkerboard microplate method; type: functional
Procedure, shortened: (§1)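 Checkerboard microplate combinations of compound with doxorubicin at constant molar ratios. 5 × 10^4 cells/well in McCoy's 5A, 48 h at 37°C, 5% CO2. MTT added to 0.5 mg/mL final for 4 h, SDS/HCl overnight, OD read at 540 and 630 nm. Combination indices derived per ratio for 50%, 75% and 90% growth inhibition by median-effect analysis.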

MCF7 = assay: Antiproliferative activity against human MCF7 cells after 72 hrs by MTT assay; type: functional, cell-based; settings: MCF7, 72 h
Procedure, shortened: (§2)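 Cells grown in MEM with 10% FCS, 1% non-essential amino acids and 1% penicillin-streptomycin. Seeded at 5000 cells/well, exposed to 0.1–30.0 µM compound for 72 h. MTT (5 mg/ml solution) was then added for 4 h, formazan dissolved in DMSO, and absorbance read at 545 nm. Cisplatin served as positive control. IC50 came from sigmoidal dose–response fits (log inhibitor vs normalized response, variable slope).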

[2] = Synergistic cytotoxicity against mouse L5178 cells expressing human ABCB1 assessed as combination index at ED90 using 7.5:1 test compound to doxorubicin ratio after 48 hrs by MTT-based checkerboard microplate method; type: functional; procedure, shortened: as §1
HeLa = assay: Antiproliferative activity against human HeLa cells after 72 hrs by MTT assay; type: functional, cell-based; procedure, shortened: as §2
[3] = Synergistic cytotoxicity against mouse L5178 cells assessed as combination index at ED50 using 37.5:1 test compound to doxorubicin ratio after 48 hrs by MTT-based checkerboard microplate method; type: functional; procedure, shortened: as §1
[4] = Synergistic cytotoxicity against mouse L5178 cells assessed as combination index at ED90 using 600:1 test compound to doxorubicin ratio after 48 hrs by MTT-based checkerboard microplate method; type: functional; procedure, shortened: as §1
[5] = Synergistic cytotoxicity against mouse L5178 cells expressing human ABCB1 assessed as combination index at ED50 using 60:1 test compound to doxorubicin ratio after 48 hrs by MTT-based checkerboard microplate method; type: functional; procedure, shortened: as §1
[6] = Synergistic cytotoxicity against mouse L5178 cells expressing human ABCB1 assessed as combination index at ED75 using 7.5:1 test compound to doxorubicin ratio after 48 hrs by MTT-based checkerboard microplate method; type: functional; procedure, shortened: as §1
[7] = Synergistic cytotoxicity against mouse L5178 cells assessed as combination index at ED50 using 150:1 test compound to doxorubicin ratio after 48 hrs by MTT-based checkerboard microplate method; type: functional; procedure, shortened: as §1
ABCB1 (P-glycoprotein) [8] = molecular target: T1, ABCB1 (P-glycoprotein) (Homo sapiens, UniProt P08183); assay: Inhibition of human ABCB1 expressed in mouse L5178 cells assessed as increase in rhodamine-123 accumulation at 20 uM after 10 mins by flow cytometric analysis relative to control; type: cell-based; settings: mouse L5178 cells expressing human ABCB1, probe rhodamine-123
T1 sequence (P08183 whole entry): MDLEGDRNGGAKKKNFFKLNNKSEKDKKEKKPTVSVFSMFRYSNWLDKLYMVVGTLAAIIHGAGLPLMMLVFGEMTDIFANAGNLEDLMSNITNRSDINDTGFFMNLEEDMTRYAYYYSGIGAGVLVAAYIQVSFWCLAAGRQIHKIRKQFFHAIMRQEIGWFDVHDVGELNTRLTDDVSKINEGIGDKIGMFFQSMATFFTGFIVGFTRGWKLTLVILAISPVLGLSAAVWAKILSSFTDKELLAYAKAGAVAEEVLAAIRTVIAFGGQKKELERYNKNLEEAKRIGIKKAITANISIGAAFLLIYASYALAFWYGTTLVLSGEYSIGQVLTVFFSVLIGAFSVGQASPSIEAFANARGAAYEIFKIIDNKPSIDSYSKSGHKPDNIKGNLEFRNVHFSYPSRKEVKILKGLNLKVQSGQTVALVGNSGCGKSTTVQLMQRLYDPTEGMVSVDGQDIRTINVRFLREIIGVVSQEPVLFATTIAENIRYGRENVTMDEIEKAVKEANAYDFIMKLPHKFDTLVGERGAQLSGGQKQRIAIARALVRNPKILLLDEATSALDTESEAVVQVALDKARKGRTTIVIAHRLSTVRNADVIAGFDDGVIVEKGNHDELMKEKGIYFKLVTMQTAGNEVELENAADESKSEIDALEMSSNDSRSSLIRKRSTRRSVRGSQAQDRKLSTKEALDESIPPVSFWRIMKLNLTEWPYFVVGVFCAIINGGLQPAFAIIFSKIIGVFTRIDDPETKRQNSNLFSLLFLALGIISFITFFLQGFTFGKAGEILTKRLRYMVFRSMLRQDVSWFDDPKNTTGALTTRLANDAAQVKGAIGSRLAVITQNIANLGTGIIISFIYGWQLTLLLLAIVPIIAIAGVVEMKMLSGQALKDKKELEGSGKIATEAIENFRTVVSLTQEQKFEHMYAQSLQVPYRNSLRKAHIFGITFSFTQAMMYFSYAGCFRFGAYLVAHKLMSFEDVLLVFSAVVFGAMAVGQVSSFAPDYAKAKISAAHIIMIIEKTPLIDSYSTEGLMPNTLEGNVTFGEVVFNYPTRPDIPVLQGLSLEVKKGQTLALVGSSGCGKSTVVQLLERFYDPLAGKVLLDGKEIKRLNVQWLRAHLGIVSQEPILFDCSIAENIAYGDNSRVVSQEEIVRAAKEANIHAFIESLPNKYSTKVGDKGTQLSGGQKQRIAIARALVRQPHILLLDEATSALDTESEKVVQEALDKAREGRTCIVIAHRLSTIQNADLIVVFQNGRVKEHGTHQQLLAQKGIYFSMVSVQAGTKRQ
Procedure, shortened: (§3)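 Cells at 2 × 10^6/mL were preincubated 10 min with compound. Rhodamine 123 then added to 5.2 µM final, 20 min at 37 °C. Cells washed twice in PBS, resuspended and read by flow cytometry. Percent inhibition was scaled between MDR-cell accumulation (0%) and parental L5178 accumulation (100%). Controls: 100 nM tariquidar (positive) and 2% DMSO (negative).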

[9] = Synergistic cytotoxicity against mouse L5178 cells expressing human ABCB1 assessed as combination index at ED75 using 15:1 test compound to doxorubicin ratio after 48 hrs by MTT-based checkerboard microplate method; type: functional; procedure, shortened: as §1
ABCB1 (P-glycoprotein) [10] = molecular target: T1, ABCB1 (P-glycoprotein); assay: Inhibition of human ABCB1 expressed in mouse L5178 cells assessed as increase in rhodamine-123 accumulation at 2 uM after 10 mins by flow cytometric analysis relative to control; type: cell-based; settings: mouse L5178 cells expressing human ABCB1, probe rhodamine-123; procedure, shortened: as §3
[11] = Synergistic cytotoxicity against mouse L5178 cells expressing human ABCB1 assessed as combination index at ED90 using 60:1 test compound to doxorubicin ratio after 48 hrs by MTT-based checkerboard microplate method; type: functional; procedure, shortened: as §1
[12] = Synergistic cytotoxicity against mouse L5178 cells assessed as combination index at ED75 using 75:1 test compound to doxorubicin ratio after 48 hrs by MTT-based checkerboard microplate method; type: functional; procedure, shortened: as §1
[13] = Synergistic cytotoxicity against mouse L5178 cells assessed as combination index at ED50 using 600:1 test compound to doxorubicin ratio after 48 hrs by MTT-based checkerboard microplate method; type: functional; procedure, shortened: as §1
[14] = Synergistic cytotoxicity against mouse L5178 cells expressing human ABCB1 assessed as combination index at ED90 using 30:1 test compound to doxorubicin ratio after 48 hrs by MTT-based checkerboard microplate method; type: functional; procedure, shortened: as §1
[15] = Synergistic cytotoxicity against mouse L5178 cells assessed as combination index at ED90 using 150:1 test compound to doxorubicin ratio after 48 hrs by MTT-based checkerboard microplate method; type: functional; procedure, shortened: as §1
[16] = Synergistic cytotoxicity against mouse L5178 cells assessed as combination index at ED90 using 300:1 test compound to doxorubicin ratio after 48 hrs by MTT-based checkerboard microplate method; type: functional; procedure, shortened: as §1
[17] = Synergistic cytotoxicity against mouse L5178 cells expressing human ABCB1 assessed as combination index at ED50 using 15:1 test compound to doxorubicin ratio after 48 hrs by MTT-based checkerboard microplate method; type: functional; procedure, shortened: as §1
[18] = Synergistic cytotoxicity against mouse L5178 cells assessed as combination index at ED75 using 600:1 test compound to doxorubicin ratio after 48 hrs by MTT-based checkerboard microplate method; type: functional; procedure, shortened: as §1
MDA-MB-231 = assay: Antiproliferative activity against human MDA-MB-231 cells after 72 hrs by MTT assay; type: functional, cell-based; settings: MDA-MB-231, 72 h; procedure, shortened: as §2
[19] = Synergistic cytotoxicity against mouse L5178 cells expressing human ABCB1 assessed as combination index at ED50 using 7.5:1 test compound to doxorubicin ratio after 48 hrs by MTT-based checkerboard microplate method; type: functional; procedure, shortened: as §1
[20] = Cytotoxicity against mouse L5178 cells expressing human ABCB1 after 48 hrs by MTT assay; type: functional, cell-based; settings: L5178, 48 h
Procedure, shortened: (§4)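 Parental mouse lymphoma L5178 and the MDR line made by pHa MDR1/A retrovirus transfection, selected with 60 µg/L colchicine. Grown in McCoy's 5A with horse serum at 37°C, 5% CO2. 5 x 10^4 cells/well, serial compound dilutions, 48 h. MTT added to 0.5 mg/mL final for 4 h, then 10% SDS in 0.01 M HCl overnight, OD read at 540 and 630 nm. IC50 taken as median cytotoxic activity (Dm) from control lanes of checkerboard plates, n=2.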

[21] = Synergistic cytotoxicity against mouse L5178 cells expressing human ABCB1 assessed as combination index at ED75 using 60:1 test compound to doxorubicin ratio after 48 hrs by MTT-based checkerboard microplate method; type: functional; procedure, shortened: as §1
[22] = Synergistic cytotoxicity against mouse L5178 cells assessed as combination index at ED90 using 37.5:1 test compound to doxorubicin ratio after 48 hrs by MTT-based checkerboard microplate method; type: functional; procedure, shortened: as §1
[23] = Cytotoxicity against mouse L5178 cells after 48 hrs by MTT assay; type: functional, cell-based; settings: L5178, 48 h; procedure, shortened: as §4
[24] = Synergistic cytotoxicity against mouse L5178 cells assessed as combination index at ED50 using 75:1 test compound to doxorubicin ratio after 48 hrs by MTT-based checkerboard microplate method; type: functional; procedure, shortened: as §1
[25] = Synergistic cytotoxicity against mouse L5178 cells assessed as combination index at ED75 using 37.5:1 test compound to doxorubicin ratio after 48 hrs by MTT-based checkerboard microplate method; type: functional; procedure, shortened: as §1
[26] = Synergistic cytotoxicity against mouse L5178 cells assessed as combination index at ED90 using 75:1 test compound to doxorubicin ratio after 48 hrs by MTT-based checkerboard microplate method; type: functional; procedure, shortened: as §1
[27] = Synergistic cytotoxicity against mouse L5178 cells expressing human ABCB1 assessed as combination index at ED90 using 15:1 test compound to doxorubicin ratio after 48 hrs by MTT-based checkerboard microplate method; type: functional; procedure, shortened: as §1
[28] = Synergistic cytotoxicity against mouse L5178 cells expressing human ABCB1 assessed as combination index at ED50 using 30:1 test compound to doxorubicin ratio after 48 hrs by MTT-based checkerboard microplate method; type: functional; procedure, shortened: as §1
[29] = Synergistic cytotoxicity against mouse L5178 cells assessed as combination index at ED75 using 300:1 test compound to doxorubicin ratio after 48 hrs by MTT-based checkerboard microplate method; type: functional; procedure, shortened: as §1
[30] = Synergistic cytotoxicity against mouse L5178 cells assessed as combination index at ED75 using 150:1 test compound to doxorubicin ratio after 48 hrs by MTT-based checkerboard microplate method; type: functional; procedure, shortened: as §1
SiHa = assay: Antiproliferative activity against human SiHa cells after 72 hrs by MTT assay; type: functional, cell-based; procedure, shortened: as §2
[31] = Synergistic cytotoxicity against mouse L5178 cells expressing human ABCB1 assessed as combination index at ED75 using 30:1 test compound to doxorubicin ratio after 48 hrs by MTT-based checkerboard microplate method; type: functional; procedure, shortened: as §1

IC50 (MCF7): 22.6 µM | IC50 (HeLa): > 30 µM | inhibition at 10 min, 20 µM (ABCB1 (P-glycoprotein) [8]): 78.8% | inhibition at 10 min, 2 µM (ABCB1 (P-glycoprotein) [10]): 17.5% | IC50 (MDA-MB-231): > 30 µM
SMILES: CCO/N=C1\C=C2[C@H](CC[C@]3(C)[C@@H]([C@@]4(C)OC(C)(C)O[C@@H]4CCC(C)(C)O)CC[C@@]23O)[C@@]2(C)C[C@@H]3OC(C)(C)O[C@@H]3C[C@@H]12
CI [1]: 1.09 | CI [2]: 0.12 | CI [3]: 0.55 | CI [4]: 0.89 | CI [5]: 0.31 | CI [6]: 0.14 | CI [7]: 0.17 | CI [9]: 0.16 | CI [11]: 0.41 | CI [12]: 0.7 | CI [13]: 1.02 | CI [14]: 0.26 | CI [15]: 1.1 | CI [16]: 1.06 | CI [17]: 0.57 | CI [18]: 0.95 | CI [19]: 0.18 | IC50 [20]: 47 µM | CI [21]: 0.35 | CI [22]: 0.6 | IC50 [23]: 35 µM | CI [24]: 0.59 | CI [25]: 0.58 | CI [26]: 0.84 | CI [27]: 0.15 | CI [28]: 0.2 | CI [29]: 1.08 | CI [30]: 0.8 | IC50 (SiHa): > 30 µM | CI [31]: 0.23

SMILES: CC(C)(O)CC[C@H]1OC(C)(C)O[C@]1(C)[C@H]1CC[C@@]2(O)C3=C/C(=N\OC(C)(C)C)[C@@H]4C[C@H]5OC(C)(C)O[C@H]5C[C@]4(C)[C@H]3CC[C@]12C
CI [1]: 0.91 | IC50 (MCF7): 11.1 µM | CI [2]: 0.17 | IC50 (HeLa): 8.43 µM | CI [3]: 0.58 | CI [4]: 1.7 | CI [5]: 0.38 | CI [6]: 0.2 | CI [7]: 0.24 | inhibition at 10 min, 20 µM (ABCB1 (P-glycoprotein) [8]): 112% | CI [9]: 0.23 | inhibition at 10 min, 2 µM (ABCB1 (P-glycoprotein) [10]): 38.8% | CI [11]: 0.53 | CI [12]: 0.67 | CI [13]: 1 | CI [14]: 0.36 | CI [15]: 1.26 | CI [16]: 1.06 | CI [17]: 0.66 | CI [18]: 1.3 | IC50 (MDA-MB-231): 12.4 µM | CI [19]: 0.3 | IC50 [20]: 29.1 µM | CI [21]: 0.44 | CI [22]: 0.7 | IC50 [23]: 28.1 µM | CI [24]: 0.56 | CI [25]: 0.63 | CI [26]: 0.8 | CI [27]: 0.25 | CI [28]: 0.27 | CI [29]: 0.98 | CI [30]: 0.91 | IC50 (SiHa): 16.1 µM | CI [31]: 0.29

IC50 (MCF7): > 30 µM | IC50 (HeLa): > 30 µM | inhibition at 10 min, 20 µM (ABCB1 (P-glycoprotein) [8]): 25.1% | inhibition at 10 min, 2 µM (ABCB1 (P-glycoprotein) [10]): 2.25% | IC50 (MDA-MB-231): > 30 µM
SMILES: CO/N=C1\C=C2[C@H](CC[C@]3(C)[C@@H]([C@@]4(C)OC(C)(C)O[C@@H]4CCC(C)(C)O)CC[C@@]23O)[C@@]2(C)C[C@@H]3OC(C)(C)O[C@@H]3C[C@@H]12
CI [1]: 0.82 | CI [2]: 0.16 | CI [3]: 1.19 | CI [4]: 0.91 | CI [5]: 0.29 | CI [6]: 0.17 | CI [7]: 1.06 | CI [9]: 0.16 | CI [11]: 0.52 | CI [12]: 1.06 | CI [13]: 0.93 | CI [14]: 0.24 | CI [15]: 0.62 | CI [16]: 0.83 | CI [17]: 0.17 | CI [18]: 0.9 | CI [19]: 0.19 | IC50 [20]: 55.1 µM | CI [21]: 0.39 | CI [22]: 1.13 | IC50 [23]: 40.9 µM | CI [24]: 0.99 | CI [25]: 1.14 | CI [26]: 1.19 | CI [27]: 0.16 | CI [28]: 0.19 | CI [29]: 0.8 | CI [30]: 0.79 | IC50 (SiHa): > 30 µM | CI [31]: 0.21
